In ChEMBL document CHEMBL3124771, “Design, synthesis and antitubercular evaluation of novel series of N-[4-(piperazin-1-yl)phenyl]cinnamamide derivatives” (Eur J Med Chem, 2014):
In brackets after ≈: the same amount, converted by molar mass.

System: Mycobacterium tuberculosis
Assay: Antitubercular activity against Mycobacterium tuberculosis H37Rv after 7 days by resazurin microtitre assay
Format: functional
Settings: 168 h
Method in brief: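 M. tb H37Rv in Middlebrook 7H9 broth; compounds dissolved in DMSO (2 mg/ml stock), serially diluted in 96-well plate to 1.56–50 μg/ml, 100 μl cell suspension per well. After 7 days, 0.02% w/v resazurin added, incubated 1 more day; MIC = lowest concentration preventing blue-to-pink colour change (>90% inhibition), read visually. Isoniazid reference.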

Point of comparison: `NNC(=O)c1ccncc1` [ISONIAZID], MIC90 0.39 µg/mL (≈ 2.84 µM). Against it:
- O=C(/C=C/c1ccccc1)Nc1ccc(N2CCN(C(=O)c3ccccc3C(F)(F)F)CC2)cc1 — 130-fold higher, 50 µg/mL (≈ 104 µM)
- O=C(/C=C/c1ccc([N+](=O)[O-])cc1)Nc1ccc(N2CCNCC2)c(F)c1 — 32-fold higher, 12.5 µg/mL (≈ 33.7 µM)
- O=C(/C=C/c1ccc([N+](=O)[O-])cc1)Nc1ccc(N2CCN(C(=O)c3ccc([N+](=O)[O-])cc3)CC2)c(F)c1 — higher, > 50 µg/mL
- COC(=O)N1CCN(c2ccc(NC(=O)/C=C/c3ccc([N+](=O)[O-])cc3)cc2F)CC1 — higher, > 50 µg/mL
- O=C(/C=C/c1ccc([N+](=O)[O-])cc1)Nc1ccc(N2CCN(C(=O)c3cc(Cl)cc(Cl)c3)CC2)cc1 — higher, > 50 µg/mL
- CCOC(=O)N1CCN(c2ccc(NC(=O)/C=C/c3ccc([N+](=O)[O-])cc3)cc2)CC1 — higher, > 50 µg/mL
- CCOC(=O)N1CCN(c2ccc(NC(=O)/C=C/c3ccc([N+](=O)[O-])cc3)cc2F)CC1 — higher, > 50 µg/mL
- COC(=O)N1CCN(c2ccc(NC(=O)/C=C/c3ccc([N+](=O)[O-])cc3)cc2)CC1 — higher, > 50 µg/mL
- CC(C)(C)OC(=O)N1CCN(c2ccc(NC(=O)/C=C/c3ccccc3)cc2)CC1 — 32-fold higher, 12.5 µg/mL (≈ 30.7 µM)
- O=C(/C=C/c1ccc([N+](=O)[O-])cc1)Nc1ccc(N2CCNCC2)cc1 — 130-fold higher, 50 µg/mL (≈ 142 µM)
- CC(C)(C)OC(=O)N1CCN(c2ccc(NC(=O)/C=C/c3ccc([N+](=O)[O-])cc3)cc2F)CC1 — 130-fold higher, 50 µg/mL (≈ 106 µM)
- O=C(/C=C/c1ccccc1)Nc1ccc(N2CCN(C(=O)c3ccncc3)CC2)c(F)c1 — higher, > 50 µg/mL
- O=C(/C=C/c1ccc([N+](=O)[O-])cc1)Nc1ccc(N2CCN(C(=O)Oc3ccccc3)CC2)cc1 — higher, > 50 µg/mL
- O=C(/C=C/c1ccc([N+](=O)[O-])cc1)Nc1ccc(N2CCN(C(=O)c3ccncc3)CC2)cc1 — higher, > 50 µg/mL
- CN1CCN(c2ccc(NC(=O)/C=C/c3ccccc3)cc2F)CC1 — 64-fold higher, 25 µg/mL (≈ 73.7 µM)
- O=C(/C=C/c1ccccc1)Nc1ccc(N2CCN(C(=O)c3ccccc3C(F)(F)F)CC2)c(F)c1 — 8-fold higher, 3.12 µg/mL (≈ 6.28 µM)
- CN1CCN(c2ccc(NC(=O)/C=C/c3ccccc3)cc2)CC1 — 16-fold higher, 6.25 µg/mL (≈ 19.4 µM)
- COC(=O)N1CCN(c2ccc(NC(=O)/C=C/c3ccccc3)cc2)CC1 — higher, > 50 µg/mL
- CCN1CCN(c2ccc(NC(=O)/C=C/c3ccc([N+](=O)[O-])cc3)cc2)CC1 — 32-fold higher, 12.5 µg/mL (≈ 32.9 µM)
- O=C(/C=C/c1ccccc1)Nc1ccc(N2CCN(c3ccccn3)CC2)c(F)c1 — higher, > 50 µg/mL
- O=C(/C=C/c1ccc([N+](=O)[O-])cc1)Nc1ccc(N2CCN(C(=O)c3cc(Cl)cc(Cl)c3)CC2)c(F)c1 — 32-fold higher, 12.5 µg/mL (≈ 23 µM)
- O=C(/C=C/c1ccccc1)Nc1ccc(N2CCN(C(=O)c3ccc([N+](=O)[O-])cc3)CC2)cc1 — higher, > 50 µg/mL
- O=C(/C=C/c1ccc([N+](=O)[O-])cc1)Nc1ccc(N2CCN(c3ccccn3)CC2)cc1 — higher, > 50 µg/mL
- CC(C)(C)OC(=O)N1CCN(c2ccc(NC(=O)/C=C/c3ccc([N+](=O)[O-])cc3)cc2)CC1 — 32-fold higher, 12.5 µg/mL (≈ 27.6 µM)
- O=C(/C=C/c1ccccc1)Nc1ccc(N2CCN(C(=O)c3cc(Cl)cc(Cl)c3)CC2)cc1 — higher, > 50 µg/mL
- O=C(/C=C/c1ccccc1)Nc1ccc(N2CCNCC2)cc1 — 32-fold higher, 12.5 µg/mL (≈ 40.7 µM)
- CCN1CCN(c2ccc(NC(=O)/C=C/c3ccc([N+](=O)[O-])cc3)cc2F)CC1 — higher, > 50 µg/mL
- O=C(/C=C/c1ccc([N+](=O)[O-])cc1)Nc1ccc(N2CCN(c3ccccn3)CC2)c(F)c1 — higher, > 50 µg/mL
- O=C(/C=C/c1ccccc1)Nc1ccc(N2CCN(C(=O)c3ccc(F)cc3)CC2)cc1 — 64-fold higher, 25 µg/mL (≈ 58.2 µM)
- O=C(/C=C/c1ccc([N+](=O)[O-])cc1)Nc1ccc(N2CCN(C(=O)c3ccc(F)cc3)CC2)c(F)c1 — 32-fold higher, 12.5 µg/mL (≈ 25.4 µM)
- O=C(/C=C/c1ccccc1)Nc1ccc(N2CCN(C(=O)Oc3ccccc3)CC2)cc1 — higher, > 50 µg/mL
- O=C(/C=C/c1ccc([N+](=O)[O-])cc1)Nc1ccc(N2CCN(C(=O)c3ccc(F)cc3)CC2)cc1 — 32-fold higher, 12.5 µg/mL (≈ 26.3 µM)
- CC(C)(C)OC(=O)N1CCN(c2ccc(NC(=O)/C=C/c3ccccc3)cc2F)CC1 — 130-fold higher, 50 µg/mL (≈ 118 µM)
- CCOC(=O)N1CCN(c2ccc(NC(=O)/C=C/c3ccccc3)cc2F)CC1 — higher, > 50 µg/mL
- O=C(/C=C/c1ccccc1)Nc1ccc(N2CCN(c3ccccn3)CC2)cc1 — higher, > 50 µg/mL
- CN1CCN(c2ccc(NC(=O)/C=C/c3ccc([N+](=O)[O-])cc3)cc2F)CC1 — 64-fold higher, 25 µg/mL (≈ 65 µM)
- CCOC(=O)N1CCN(c2ccc(NC(=O)/C=C/c3ccccc3)cc2)CC1 — higher, > 50 µg/mL
- O=C(/C=C/c1ccc([N+](=O)[O-])cc1)Nc1ccc(N2CCN(C(=O)c3ccccc3C(F)(F)F)CC2)c(F)c1 — higher, > 50 µg/mL
- O=C(/C=C/c1ccc([N+](=O)[O-])cc1)Nc1ccc(N2CCN(C(=O)c3ccccc3C(F)(F)F)CC2)cc1 — higher, > 50 µg/mL
- O=C(/C=C/c1ccccc1)Nc1ccc(N2CCN(C(=O)Oc3ccccc3)CC2)c(F)c1 — higher, > 50 µg/mL
- O=C(/C=C/c1ccc([N+](=O)[O-])cc1)Nc1ccc(N2CCN(C(=O)c3ccc([N+](=O)[O-])cc3)CC2)cc1 — higher, > 50 µg/mL
- O=C(/C=C/c1ccccc1)Nc1ccc(N2CCNCC2)c(F)c1 — 64-fold higher, 25 µg/mL (≈ 76.8 µM)
- CN1CCN(c2ccc(NC(=O)/C=C/c3ccc([N+](=O)[O-])cc3)cc2)CC1 — 32-fold higher, 12.5 µg/mL (≈ 34.1 µM)
- O=C(/C=C/c1ccccc1)Nc1ccc(N2CCN(C(=O)c3cc(Cl)cc(Cl)c3)CC2)c(F)c1 — 32-fold higher, 12.5 µg/mL (≈ 25.1 µM)
- O=C(/C=C/c1ccc([N+](=O)[O-])cc1)Nc1ccc(N2CCN(C(=O)Oc3ccccc3)CC2)c(F)c1 — higher, > 50 µg/mL
- O=C(/C=C/c1ccccc1)Nc1ccc(N2CCN(C(=O)c3ccc([N+](=O)[O-])cc3)CC2)c(F)c1 — 32-fold higher, 12.5 µg/mL (≈ 26.3 µM)
- O=C(/C=C/c1ccc([N+](=O)[O-])cc1)Nc1ccc(N2CCN(C(=O)c3ccncc3)CC2)c(F)c1 — 32-fold higher, 12.5 µg/mL (≈ 26.3 µM)
- CCN1CCN(c2ccc(NC(=O)/C=C/c3ccccc3)cc2)CC1 — 32-fold higher, 12.5 µg/mL (≈ 37.3 µM)
- O=C(/C=C/c1ccccc1)Nc1ccc(N2CCN(C(=O)c3ccc(F)cc3)CC2)c(F)c1 — higher, > 50 µg/mL
- COC(=O)N1CCN(c2ccc(NC(=O)/C=C/c3ccccc3)cc2F)CC1 — higher, > 50 µg/mL
- CCN1CCN(c2ccc(NC(=O)/C=C/c3ccccc3)cc2F)CC1 — 32-fold higher, 12.5 µg/mL (≈ 35.4 µM)
- O=C(/C=C/c1ccccc1)Nc1ccc(N2CCN(C(=O)c3ccncc3)CC2)cc1 — 130-fold higher, 50 µg/mL (≈ 121 µM)

System: not listed separately
Assay: Selectivity index, ratio of IC50 for African green monkey Vero cells to MIC for Mycobacterium tuberculosis H37Rv
Format: toxicity, cell-based
Settings: read-out: Selectivity Index
Method in brief: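 SI = Vero IC50 / H37Rv MIC. Vero cytotoxicity by MTT: subcultured cells exposed 72 h to 125, 62.5, 31.25 μg/ml; MTT added 4 h, formazan dissolved in DMSO. MIC by REMA: H37Rv in 7H9 broth, 1.56–50 μg/ml serial dilutions, 7 days then resazurin 1 day, visual colour read.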

`O=C(/C=C/c1ccccc1)Nc1ccc(N2CCN(C(=O)c3ccccc3C(F)(F)F)CC2)c(F)c1` and `CCN1CCN(c2ccc(NC(=O)/C=C/c3ccccc3)cc2F)CC1` cannot be ordered by selectivity ratio: greater than 40 for the first, greater than 10 for the second.

`CN1CCN(c2ccc(NC(=O)/C=C/c3ccccc3)cc2)CC1` and `O=C(/C=C/c1ccc([N+](=O)[O-])cc1)Nc1ccc(N2CCN(C(=O)c3ccc(F)cc3)CC2)cc1` cannot be ordered by selectivity ratio: greater than 10 for the first, greater than 10 for the second.

In the case of `O=C(/C=C/c1ccc([N+](=O)[O-])cc1)Nc1ccc(N2CCN(C(=O)c3ccncc3)CC2)c(F)c1`, the selectivity ratio is reported as greater than 10.

System: Vero
Assay: Cytotoxicity against African green monkey Vero cells after 72 hrs by MTT assay
Format: cell-based
Settings: Chlorocebus sabaeus
Method in brief: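 Vero cells subcultured, then exposed to compound at 125, 62.5 and 31.25 μg/ml for 72 h. MTT added for a further 4 h; formazan dissolved in DMSO. Viability read from tetrazolium-to-formazan conversion and reported as IC50.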

`O=C(/C=C/c1ccccc1)Nc1ccc(N2CCN(C(=O)c3ccccc3C(F)(F)F)CC2)c(F)c1` and `CCN1CCN(c2ccc(NC(=O)/C=C/c3ccccc3)cc2F)CC1` cannot be ordered by IC50: greater than 125 µg/mL for the first, greater than 125 µg/mL for the second.

`CN1CCN(c2ccc(NC(=O)/C=C/c3ccccc3)cc2)CC1` and `O=C(/C=C/c1ccc([N+](=O)[O-])cc1)Nc1ccc(N2CCN(C(=O)c3ccc(F)cc3)CC2)cc1` cannot be ordered by IC50: greater than 125 µg/mL for the first, greater than 125 µg/mL for the second.

`O=C(/C=C/c1ccc([N+](=O)[O-])cc1)Nc1ccc(N2CCN(C(=O)c3ccncc3)CC2)c(F)c1` gave an IC50 greater than 125 µg/mL.
